Measurements reported in ChEMBL document CHEMBL3621067, “Antihyperlipidemic morpholine derivatives with antioxidant activity: An investigation of the aromatic substitution” (Bioorg Med Chem, 2015).

What was measured:
Rattus norvegicus [1] = test: Antihyperlipidemic activity in Triton WR1339-induced hyperlipidemic rat assessed as reduction in plasma total cholesterol at 56 umol/kg, ip dosed 1 hr after Triton WR1339 challenge and measured 24 hrs post dose relative to control; format: functional
Summary of the method: (§1)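 Rats given Triton WR1339 to induce acute hyperlipidemia, established 24 h later; compounds given ip at 56 μmol/kg. Animals held at 22 °C on a 12 h light/dark cycle with free chow and water. Plasma lipids measured in duplicate; values are the mean of 8–10 rats per compound, expressed as % decrease versus hyperlipidemic controls; significance by Student's test.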

Rattus norvegicus [2] = test: Antihypercholesterolemic activity in Triton WR1339-induced hyperlipidemic rat assessed as reduction in plasma LDL-C level at 56 umol/kg, ip dosed 1 hr after Triton WR1339 challenge and measured 24 hrs post dose relative to control; format: functional
Summary of the method: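 Rats, housed at 22 °C on a 12 h light/dark cycle with free chow and water, given Triton WR1339 to induce acute hyperlipidemia (established 24 h later). Compound given ip at 56 μmol/kg. Plasma LDL measured in duplicate and expressed as % decrease versus hyperlipidemic controls; mean of 8–10 rats per compound.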

Rattus norvegicus [3] = test: Antihyperlipidemic activity in Triton WR1339-induced hyperlipidemic rat assessed as reduction in plasma triglyceride level at 56 umol/kg, ip dosed 1 hr after Triton WR1339 challenge and measured 24 hrs post dose relative to control; format: functional; summary of the method: as §1
Liver = test: Antioxidant activity in rat heat-inactivated rat hepatic microsomes assessed as inhibition of TBAR level incubated for 45 mins by spectrophotometry; format: functional; conditions: 0.75 h
Summary of the method: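 Heat-inactivated liver microsomes from untreated rats (2.5 mg protein/mL, 4 mM fatty acid residues) with 0.2 mM ascorbic acid in Tris–HCl/KCl (50/150 mM, pH 7.4); compounds in DMSO, 10 μM to 1 mM. Incubated at 37 °C for 45 min; TBAR read at 535 against 600 nm. Run in duplicate; IC50 is the mean concentration giving 50% inhibition of control peroxidation.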

[4] = target: T1, Squalene synthase (Rattus norvegicus) (UniProt Q02769); test: Inhibition of squalene synthase in rat liver microsomes assessed as reduction in conversion of [3H]farnesyl pyrophosphate to squalene at 10 uM […] by liquid scintillation counting method
T1 sequence (whole entry): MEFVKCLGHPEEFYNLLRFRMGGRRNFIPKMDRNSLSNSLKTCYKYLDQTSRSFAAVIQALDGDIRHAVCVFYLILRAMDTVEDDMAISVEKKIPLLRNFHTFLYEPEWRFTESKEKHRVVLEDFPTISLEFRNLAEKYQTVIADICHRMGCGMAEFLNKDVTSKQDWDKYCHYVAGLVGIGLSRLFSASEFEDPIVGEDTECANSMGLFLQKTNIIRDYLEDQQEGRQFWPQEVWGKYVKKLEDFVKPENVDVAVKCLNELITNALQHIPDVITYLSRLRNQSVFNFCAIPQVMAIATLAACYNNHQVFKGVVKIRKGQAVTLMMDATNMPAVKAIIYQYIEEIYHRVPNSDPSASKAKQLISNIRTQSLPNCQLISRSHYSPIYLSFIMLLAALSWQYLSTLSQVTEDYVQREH

[5] = target: T1, Squalene synthase (Rattus norvegicus); test: Inhibition of squalene synthase in rat liver microsomes assessed as reduction in conversion of [3H]farnesyl pyrophosphate to squalene at 50 uM incubated for 30 mins by liquid scintillation counting
Summary of the method: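 Rat liver microsomes (18 μg protein/mL) in 50 mM phosphate, pH 7.4, with 10 mM MgCl2 and 0.5 mM NADPH; compounds in ethanol. Preincubated 10 min at 37 °C, then started with [3H]FPP (0.5 μM, 0.27 Ci/mmol) for 10 min at 37 °C. Stopped with 15% ethanolic KOH, heated 65 °C for 30 min, extracted into petroleum ether, and squalene counted by scintillation. Run in duplicate.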

Squalene synthase = target: T2, Squalene synthase (Rattus norvegicus, UniProt Q02769); test: Inhibition of squalene synthase in rat liver microsomes assessed as reduction in conversion of [3H]farnesyl pyrophosphate to squalene incubated for 30 mins by liquid scintillation counting
T2 sequence (Q02769 whole entry): T1 sequence (whole entry)

| SMILES | inhibition in vivo at 56 µmol/kg (Rattus norvegicus [1]) [%] | inhibition in vivo at 56 µmol/kg (Rattus norvegicus [2]) [%] | inhibition in vivo at 56 µmol/kg (Rattus norvegicus [3]) [%] | IC50 (Liver) [µM] | inhibition [4] [%] | inhibition [5] [%] | IC50 (Squalene synthase) [µM] |
| --- | --- | --- | --- | --- | --- | --- | --- |
| CCC(C)(C)C(=O)O[C@H]1C[C@@H](C)C=C2C=C[C@H](C)[C@H](CC[C@@H]3C[C@@H](O)CC(=O)O3)[C@H]21 [SIMVASTATIN] | 75 | 70 | 0 |  |  |  |  |
| CN1CC(O)(c2ccc(-c3ccc([N+](=O)[O-])cc3)cc2)OC2CCCCC21 (stereo unspecified) | 62 |  | 20 | 57 |  |  |  |
| CC(C)(C)c1ccc(-c2ccc(C3(O)CN4CCCCC4CO3)cc2)cc1 (stereo unspecified) | 64 |  | 59 | 410 | 40 |  |  |
| OC1(c2ccc(-c3nccs3)cc2)CN2CCCCC2CO1 (stereo unspecified) | 21 |  | 58 | 1000 |  | 35 |  |
| CN1CC(O)(c2ccc(-c3nccs3)cc2)OC2CCCCC21 (stereo unspecified) |  |  |  |  |  | 29 |  |
| CN1CCOC(O)(c2ccc3c(ccc4ccccc43)c2)C1 (stereo unspecified) | 58 | 52 | 69 | 174 | 48 |  | 8.8 |
| OC1(c2ccc3c(ccc4ccccc43)c2)CN2CCCCC2CO1 (stereo unspecified) | 40 | 53 | 66 | 198 | 87 |  | 0.7 |
| CN1CC(O)(c2ccc3c(ccc4ccccc43)c2)OC2CCCCC21 (stereo unspecified) | 49 | 20 | 59 | 191 | 76 |  | 5.5 |
| Oc1ccc(-c2ccc(C3(O)CN4CCCCC4CO3)cc2)cc1 (stereo unspecified) | 40 |  | 43 | 134 | 7 |  |  |
| OC1(c2ccc(C3CCCCC3)cc2)CN2CCCCC2CO1 (stereo unspecified) | 80 | 62 | 70 | 700 | 9 |  | 80 |
| CN1CC(O)(c2ccc(-c3ccc(O)cc3)cc2)OC2CCCCC21 (stereo unspecified) | 54 |  | 48 | 135 | 61 |  |  |
| CN1CC(O)(c2ccc(C3CCCCC3)cc2)OC2CCCCC21 (stereo unspecified) | 51 | 23 | 20 | 180 | 18 |  | 42 |
| O=[N+]([O-])c1ccc(-c2ccc(C3(O)CN4CCCCC4CO3)cc2)cc1 (stereo unspecified) | 59 |  | 31 | 539 | 43 |  |  |
| CN1CCOC(O)(c2ccc(-c3ccc([N+](=O)[O-])cc3)cc2)C1 (stereo unspecified) | 41 |  | 44 | 73 | 29 |  |  |
| CN1CCOC(O)(c2ccc(-c3nccs3)cc2)C1 (stereo unspecified) |  |  |  |  |  | 30 |  |
| CN1CCOC(O)(c2ccc(-c3ccc(C(C)(C)C)cc3)cc2)C1 (stereo unspecified) | 45 |  | 47 | 91 | 61 |  |  |
| CN1CCOC(O)(c2ccc(C3CCCCC3)cc2)C1 (stereo unspecified) | 44 | 36 | 34 | 190 | 0 |  | > 100 |
| CN1CC(O)(c2ccc(-c3ccc(C(C)(C)C)cc3)cc2)OC2CCCCC21 (stereo unspecified) | 17 |  | 15 | 214 | 67 |  |  |
